{"source": "ChEMBL document CHEMBL2040777", "about": "“N-Aryl-N'-(chroman-4-yl)ureas and thioureas display in vitro anticancer activity and selectivity on apoptosis-resistant glioblastoma cells: screening, synthesis of simplified derivatives, and structure-activity relationship analysis” (Eur J Med Chem, 2012)", "key": {"[1]": {"experiment": "Growth inhibition of human U373 cells after 72 hrs by MTT assay", "type": "functional, cell-based, U-373MG ATCC", "conditions": "U373 MG", "outline": "(§1)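 Glioma lines were grown in RPMI with 10% heat-inactivated FCS, 4 mM glutamine, gentamicin and penicillin-streptomycin. Cells were plated for 24 h at 10,000–40,000 cells/mL, then exposed to compound for 72 h. MTT reduction to formazan was read at 570 nm (reference 630 nm). Six replicates were run.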"}, "[2]": {"experiment": "Cell cycle arrest in human U373 cells assessed as accumulation at G0/G1 phase at 30 to 100 uM after 24 hrs by propidium iodide staining-based flow cytometric analysis", "type": "functional", "conditions": "U-373MG ATCC"}, "T98G [3]": {"tested_on": "T98G", "experiment": "Growth inhibition of human T98G cells after 72 hrs by MTT assay", "type": "functional, cell-based", "outline": "as §1"}, "[4]": {"experiment": "Growth inhibition of human Hs683 cells after 72 hrs by MTT assay", "type": "functional, cell-based", "conditions": "Hs 683, 72 h", "outline": "as §1"}, "B16-F10": {"tested_on": "B16-F10", "experiment": "Growth inhibition of mouse B16F10 cells after 72 hrs by MTT assay", "type": "functional, cell-based", "conditions": "B16-F10, 72 h"}, "[5]": {"experiment": "Selectivity index, ratio of IC50 for mouse astrocytes to IC50 for human U373 cells", "parameters": "species or system U-373MG ATCC"}, "T98G [6]": {"tested_on": "T98G", "experiment": "Selectivity index, ratio of IC50 for mouse astrocytes to IC50 for human T98G cells"}, "Hs 683": {"tested_on": "Hs 683", "experiment": "Selectivity index, ratio of IC50 for mouse astrocytes to IC50 for human Hs683 cells"}, "[7]": {"experiment": "Cell cycle arrest in human U373 cells assessed as accumulation at G0/G1 phase at 10 to 30 uM after 24 hrs by propidium iodide staining-based flow cytometric analysis", "type": "functional", "conditions": "U-373MG ATCC"}, "[8]": {"experiment": "Cytostatic activity against human U373 cells assessed as global growth ratio by measuring number of cells counted in the last and the first frame of study at 20 uM by quantitative videomicroscopic analysis", "type": "functional, U-373MG ATCC", "outline": "(§2)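 U373 cells were cultured in 25 cm² flasks and filmed by computer-assisted phase-contrast time-lapse for 72 h, one image every 4 min. Growth level was the cell count in the last frame divided by the first. Global growth ratio was treated growth level over control growth level. Compounds were tested at 20 µM.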"}, "U-373MG ATCC": {"tested_on": "U-373MG ATCC", "experiment": "Induction of apoptosis in human U373 cells assessed as increase in subG1 cell population at 10 to 30 uM after 24 hrs by flow cytometric analysis", "type": "functional, cell-based"}, "[9]": {"experiment": "Growth inhibition of human U373 cells assessed as global growth ratio after 72 hrs by quantitative videomicroscopic analysis relative to untreated control", "type": "functional, U-373MG ATCC", "conditions": "U373 MG", "outline": "as §2"}}, "note": "The source made the active and inactive calls. The rule behind the calls is not given here."}
{"compound": "CC(N/C(=N\\C#N)Nc1ccncc1)C(C)(C)C", "note": "(stereo not drawn) [PINACIDIL ANHYDROUS]", "values": [{"measurement": "IC50", "setting": "[1]", "value": "> 100", "unit": "µM"}, {"measurement": "Activity", "setting": "[2]", "value": "inactive"}]}
{"compound": "CC1(C)CC(NC(=O)Nc2ccccc2Cl)c2cc(Cl)ccc2O1", "note": "(stereo not drawn)", "values": [{"measurement": "IC50", "setting": "[1]", "value": 17, "unit": "µM"}, {"measurement": "IC50", "setting": "T98G [3]", "value": 20, "unit": "µM"}, {"measurement": "IC50", "setting": "[4]", "value": 25, "unit": "µM"}, {"measurement": "IC50", "setting": "B16-F10", "value": 20, "unit": "µM"}, {"measurement": "Ratio IC50", "setting": "[5]", "value": ">10"}, {"measurement": "Ratio IC50", "setting": "T98G [6]", "value": ">10"}, {"measurement": "Ratio IC50", "setting": "Hs 683", "value": ">10"}, {"measurement": "Activity", "setting": "[7]", "value": "Active"}, {"measurement": "Ratio", "setting": "[8]", "value": 0.2}, {"measurement": "Activity", "setting": "U-373MG ATCC", "value": "inactive"}, {"measurement": "IC80", "setting": "[9]", "value": 20, "unit": "µM"}]}
